Screening results deposited in PubChem by The Scripps Research Institute Molecular Screening Center.
Most compounds without a hit are left out; they make up all but 1.9% or so of the library.
M5 ag: CHRM5 agonism in calcium assay; activation, % at 3 µM; P08912; actives 0.19% (n = 360,000); CHO-K1 hM5 cells, Fluo-8 calcium fluorescence; 0% DMSO wells, 100% maximal acetylcholine response;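 active means activation above the run's mean over test compounds plus 3 SD, cut at about 23% in these data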;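 further: signal is peak over basal fluorescence ratio across the kinetic read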
Target sequence (P08912 whole entry, looked up): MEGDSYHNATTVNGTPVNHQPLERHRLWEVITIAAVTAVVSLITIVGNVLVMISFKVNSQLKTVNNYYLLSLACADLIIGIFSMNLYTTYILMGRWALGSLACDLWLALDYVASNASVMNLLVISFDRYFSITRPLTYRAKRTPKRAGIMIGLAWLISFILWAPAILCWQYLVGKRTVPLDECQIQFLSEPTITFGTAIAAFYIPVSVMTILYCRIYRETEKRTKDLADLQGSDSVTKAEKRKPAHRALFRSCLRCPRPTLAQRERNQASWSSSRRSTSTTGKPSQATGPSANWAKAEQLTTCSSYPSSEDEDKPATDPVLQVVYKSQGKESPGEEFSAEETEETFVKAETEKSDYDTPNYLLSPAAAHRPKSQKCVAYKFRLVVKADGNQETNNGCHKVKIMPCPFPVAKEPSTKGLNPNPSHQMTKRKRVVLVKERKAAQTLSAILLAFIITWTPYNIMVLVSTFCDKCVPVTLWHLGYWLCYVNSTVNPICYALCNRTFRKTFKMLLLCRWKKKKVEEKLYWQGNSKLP
CHRM4 PAM: positive allosteric modulators of human muscarinic M4 receptor; P08173; CHO-K1 hM4/Gqi5, Fluo-8 calcium fluorescence, ACh EC20; 0% = ACh EC20, 100% = maximal ACh; activation, % at 3 µM; actives 0.4% (n = 360,000); AID 624126;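 active means activation above its plate's cutoff, the mean activation of sample wells plus 3 SD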
M5 antag: blocks acetylcholine activation of human M5 receptor | P08912 | CHO-hM5 cells, Fluo-8 calcium fluorescence, ACh EC80 | inhibition, % at 3 µM | actives 0.59% (n = 360,000);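 active means inhibition above a per-plate cutoff, the mean of that plate's test compounds plus 3 SD, cut at about 27% in these data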;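 further: 0% = acetylcholine EC80 with DMSO and 100% = DMSO without agonist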
M4 antag: CHRM4 antagonism in calcium assay | P08173 | CHO-hM4 cells, ACh EC80, Fluo-8 calcium fluorescence | inhibition, % at 3 µM | actives 0.73% (n = 360,000);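 active means inhibition above its plate's cutoff, the mean inhibition of sample wells plus 3 SD, cut at about 27% in these data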;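 further: 0% = acetylcholine EC80 with DMSO and 100% = DMSO without agonist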
CHRM5 PAM: positive allosteric modulators of human muscarinic M5 receptor; P08912; CHO-K1 hM5, Fluo-8 calcium, ACh EC20 PAM; 0% = ACh EC20, 100% = ACh EC100; activation, % at 3 µM; actives 0.3% (n = 360,000); AID 624038;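 active means activation above the run cutoff, the mean activation of all test compounds plus 3 SD, cut at about 18% in these data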
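Assay system: CHO-K1 hM5 cells. Also added: acetylcholine at EC20 concentration, added after compound. Dosing: 3 µM, single dose. Times: compound preincubation 140 s before EC20 acetylcholine addition. Signal: Fluo-8 calcium fluorescence. Measure: % activation relative to EC20 and EC100 ACh responses. Repeats: singlicate, one well per test compound.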
CHRM4 agonist: CHRM4 agonism in calcium assay | P08173 | CHO-K1 hM4/Gqi5, Fluo-8 calcium fluorescence; vehicle 0%, full acetylcholine response 100% | activation, % at 3 µM | actives 0.14% (n = 360,000);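 active means activation above the run mean over all test wells plus 3 SD, cut at about 32% in these data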;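 further: peak over basal fluorescence ratio per well then scaled between controls; 0% = DMSO wells and 100% = acetylcholine at EC100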
* hit, by the source's call.

SMILES	M5 ag	CHRM4 PAM	M5 antag	M4 antag	CHRM5 PAM	CHRM4 agonist
O=C(O)c1ccc2c(c1)C(=O)N(CCC1=CCCCC1)C2=O	3	11	-9	-4	2	1
Cc1nc(CN2CCN(Cc3nc(C(c4ccccc4)c4ccccc4)no3)CC2)cs1	-10	-19	34*	26	-15	1
CCOC(=O)C1CCc2c(ccc3ccccc23)N1CCC#N (stereo unspecified)	-1	7	29*	-13	-5	1
CCN(CC)S(=O)(=O)c1ccc(N2CCOCC2)c(NC(=O)c2cccc3ccccc23)c1	2	-24	14	30*	-13	14
Cc1ccc(S(=O)(=O)n2nnc3ccccc32)c(C)c1C	-1	24*	-3	-2	6	2
COc1ccccc1N(C)S(=O)(=O)c1ccc(C(=O)NCCCN2CCCC2=O)cc1	1	2	2	-11	-1	2
CCOC(=O)c1c(C)[nH]c(C(=O)COC(=O)CNS(=O)(=O)c2ccc(C)cc2)c1C	0	-11	14	-17	-42	23
COC(=O)c1cc(NC(=S)NCc2ccc(Cl)cc2)cc(C(=O)OC)c1	12	-6	29*	13	-14	18
COc1cccc(CNC(=O)[C@@H]2CCCN2C(=O)[C@H]2CCCCN2C(=O)c2cccc(Cl)c2)c1	6	5	2	-7	-4	4
Cc1ccc(-c2cc(C(=O)Nc3cnn(C(C)C)c3)no2)cc1	26*	-4	-2	5	-14	7
Cc1ccc(S(=O)(=O)N[C@@H](C)CO)cc1	4	1	0	-6	0	1
OC(c1ccc(F)c(F)c1)c1nc(-c2ccccc2)cs1 (stereo unspecified)	0	2	-1	-1	-2	1
CC(C)(C)OC(=O)CNC(=O)c1[nH]cnc1C(=O)NCCCCCN	1	-2	19	7	-11	0
COc1ccc(-c2cc(CNC(=O)CCl)on2)cc1	0	8	-7	-14	19*	3
C[C@H]1CN([C@@H](C)CO)C(=O)c2cccc(NC(=O)Nc3ccc(C(F)(F)F)cc3)c2O[C@H]1CN(C)C	2	17	-5	-1	21*	0
CN(C)c1ccc(C=NN2C(=O)CSC2=S)c(Cl)c1	26*	-4	24	1	-11	5
COc1ccccc1C(=O)Oc1ccc2ccc(=O)oc2c1	-2	-3	-5	-11	4	2
Cn1ccnc1SCC(=O)NC1(C#N)CCCCC1	-4	6	-1	-1	3	1
CCn1nnnc1SCC(=O)NCc1cccs1	-5	0	-3	3	18*	0
Cc1ccc(S(=O)(=O)NCCN2CCNC2=O)cc1	4	34*	-9	-21	10	0
CN(C)c1ccc2nc3c(=O)[nH]c(=O)nc-3n(CC(O)C(O)C(O)CO)c2c1 (stereo unspecified)	12	-12	1	13	1	48*
C=CC[n+]1c(/C=C/c2ccc(OC(C)=O)c(OC)c2)ccc2ccccc21	-4	-4	4	-5	-2	0
CCN(C(=O)/C=C/c1ccc2c(c1)OCO2)c1ccccc1	-5	24*	1	-12	20*	1
CC(C)CC1=NN2C(=N)/C(=C\c3coc4ccccc4c3=O)C(=O)N=C2S1	158*	-23	48*	9	-25	63*
COC(=O)[C@H]1C[C@@]2(O)CN(S(=O)(=O)c3ccc(C)cc3)C[C@@]2(OC(=O)NCC2CCCCC2)C[C@H]1C(=O)OC	1	2	1	-6	1	1
Cc1ccc(OCC(=O)NC(=S)Nc2cccc(C)n2)cc1	-2	9	-4	-9	6	-1
CCN1CCN(c2ncnc3scc(-c4ccc(C)c(C)c4)c23)CC1	-8	-16	46*	27*	-18	1
